Reference: paper PMC3793015 (Journal of agricultural and food chemistry, 2013)

Columns and labels:
RAW 264.7 = experiment: Cytotoxicity of α-MG; assay type: cell-based, murine; conditions: read-out: IC50 (cytotoxicity); RAW 264.7, 24 h, 10% FBS delivery
How it was run: (§1)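 Cytotoxicity was judged by phase-contrast morphology and MTT reduction to formazan after exposure to increasing compound concentrations. Exposure was 24 h for RAW 264.7, MDM, HepG2 and HT-29, 8 h for PMA-differentiated THP-1, and 4 h for differentiated Caco-2. Delivery was DMSO into 10% FBS medium for RAW 264.7, THP-1 and HepG2; FBS-complexed compound at 10% FBS in RPMI 1640 for MDM; Tween 40 micelles for Caco-2 and HT-29.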

THP-1 = experiment: Cytotoxicity of α-MG; assay type: cell-based, human; conditions: read-out: IC50 (cytotoxicity); THP-1, 8 h, 10% FBS delivery
How it was run: as §1

Caco-2 = experiment: Cytotoxicity of α-MG; assay type: cell-based, human; conditions: read-out: IC50 (cytotoxicity); Caco-2, 4 h, Tween 40 delivery
How it was run: as §1

[1] = system: TNF-α secretion by HepG2 cells; experiment: TNF-α secretion; assay type: cell-based, human
How it was run: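 HepG2 monolayers, 2 days post-confluence, were pretreated with compound (DMSO stock into 10% FBS medium) and then stimulated with phorbol 12-myristate 13-acetate. Secreted TNF-α was quantified by ELISA in activated and nonactivated cultures.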

[2] = system: IL-8 secretion by enterocyte-like Caco-2 cells; experiment: IL-8 secretion into basolateral medium; assay type: cell-based, human
How it was run: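 Caco-2 monolayers were differentiated 21–25 days post-confluence on Transwell inserts. Compound in Tween 40 micelles went into the apical compartment, and IL-1β was added basolaterally. IL-8 in basolateral medium was measured by ELISA, with and without IL-1β.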

[3] = system: IL-8 secretion by colonic HT-29 cells; experiment: IL-8 secretion; assay type: cell-based, human
How it was run: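 HT-29 monolayers, 2 days post-confluence, were pretreated with compound delivered in Tween 40 micelles. Activation used LPS from E. coli O111:B4. IL-8 secreted into the medium was quantified by ELISA, in both activated and nonactivated cultures.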

THP-1 cells = experiment: Cellular uptake and metabolism of α-MG; assay type: in vitro ADME, human
How it was run: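 THP-1 monocytes were differentiated with 100 nM PMA for 48 h, then exposed 24 h to 5.2 μM compound (DMSO stock into 10% FBS medium). Activated cultures were pre-exposed to 5 ng/mL LPS for 4 h and washed with PBS. Spent medium and cells were collected separately, extracted and analysed by RP-HPLC for free and glucuronidated/sulfated xanthones. Amounts are % of initial compound; mean ± SD, n ≥ 5.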

HT-29 cells = experiment: Cellular uptake and metabolism of α-MG; assay type: in vitro ADME, human
How it was run: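 HT-29 monolayers, 2 days post-confluence, given 8.5 μM compound in Tween 40 micelles in medium for 24 h. Activated cultures had 800 ng/mL LPS for 4 h, then a PBS wash, before compound. Spent medium and cells were collected separately, extracted and analysed by RP-HPLC, including glucuronide/sulfate conjugates. Xanthones were identified by retention time and UV spectrum and quantified against five-point mangostin standard curves. Results are given as % of initial compound; mean ± SD, n ≥ 5.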

[4] = 24 h after addition of α-MG, control cultures, nd: not detected

Which results are given for `COc1c(O)cc2oc3cc(O)c(CC=C(C)C)c(O)c3c(=O)c2c1CC=C(C)C` [α-MG, α-mangostin]?
IC50 (RAW 264.7): 23 µM; IC50 (THP-1): 23 µM; IC50 (Caco-2): > 80 µM; attenuation of TNF-α secretion ([1]; PMA-activated HepG2, 7 μM pretreatment 16 h, PMA 50 ng/mL 4 h): 22%; effect on secretion of TNF-α ([1]; nonactivated HepG2 cultures): not altered; inhibition of IL-8 chemokine secretion ([2]; activated Caco-2, 15 μM pretreatment 4 h, IL-1β 5 ng/mL 16 h): 30–40%; effect on secretion of IL-8 ([2]; nonactivated Caco-2 cultures): not altered; inhibition of IL-8 chemokine secretion ([3]; activated HT-29, 10 μM pretreatment 1 h, LPS 100 ng/mL 16 h): 30–40%; effect on basal secretion of IL-8 ([3]; nonactivated HT-29 cultures): more than doubled; xanthone in media, THP-1 (THP-1 cells; 0 h, amount of α-MG at start): 33710 ± 161 pmol/dish; intracellular profile table, α-MG at 0 h, THP-1 (THP-1 cells; 0 h, control cultures): 33710 ± 161 pmol/dish; intracellular xanthone, THP-1 (THP-1 cells; [4]): 11439 ± 995 pmol/dish; intracellular ratio of free to conjugated xanthones, activated vs control (THP-1 cells; THP-1, 5 ng/mL LPS 4 h before α-MG, 24 h, p < 0.05): increased; free xanthones in cells, of initial α-MG (THP-1 cells; THP-1, 5.2 μM, 24 h, control): 20 ± 4%; free xanthones in spent medium, of initial α-MG (THP-1 cells; THP-1, 5.2 μM, 24 h, control): 40 ± 1%; phase II conjugates in cells, of initial α-MG (THP-1 cells; THP-1, 5.2 μM, 24 h, control): 14 ± 3%; recovery of xanthones, of α-MG added (THP-1 cells; THP-1, 24 h incubation): 75 ± 6%; xanthone in media, HT-29 (HT-29 cells; 0 h, amount of α-MG at start): 16517 ± 373; intracellular profile table, α-MG at 0 h, HT-29 (HT-29 cells; 0 h, control cultures): 16517 ± 373; intracellular xanthone, HT-29 (HT-29 cells; [4]): 807 ± 178; ratio of free to conjugated xanthones in medium, activated vs control (HT-29 cells; HT-29, 800 ng/mL LPS 4 h before α-MG, 24 h, p < 0.05): increased; free xanthones in medium, of initial α-MG (HT-29 cells; HT-29, 8.5 μM, 24 h, control): 7 ± 2%; nonconjugated xanthones in cells (HT-29 cells; HT-29, 8.5 μM, 24 h, control): only traces; phase II conjugates in cells, of α-MG added (HT-29 cells; HT-29, 8.5 μM, 24 h, control): 5 ± 1%; phase II conjugates in medium, of α-MG added (HT-29 cells; HT-29, 8.5 μM, 24 h, control): 42 ± 3%; recovery of α-MG (HT-29 cells; HT-29, 24 h incubation): 54 ± 4%
